Read-outs that look alike come from different tables or passages of the source.
Legend:
[1] = tested on: chicken embryo; experiment: Chicken embryonic assay; assay type: in vivo; details: egg injection, day 18
[2] = tested on: MCF-7 cells; experiment: MCF-7 cell proliferation assay; assay type: cell-based, human; details: for EC50: Homo sapiens, MCF7
Method in brief: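 MCF-7 cells exposed to test compound or E2 at six concentrations from 10–12 to 10–7 M in EA-free medium. Proliferation read as MTT product absorbance at 570 nm. Three independent trials, each in triplicate. % RME2 = 100 × (OD test − OD VC)/(max OD E2 − OD VC). EC50 from curve fitting. EEF = EC50 of E2/EC50 of sample. One-way ANOVA with Dunnett's test versus E2 at each concentration.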

[3] = tested on: S. typhimurium TA102; details: TA102 +S9, 5 μg/plate
[4] = tested on: S. typhimurium TA100; experiment: Ames test, strain TA100; assay type: cell-based, Salmonella typhimurium
[5] = tested on: S. typhimurium TA98; experiment: Ames test, strain TA98; assay type: cell-based, Salmonella typhimurium
[6] = tested on: chicken fetal liver; experiment: TBARs level; assay type: in vivo; details: lower dose (0.05 mM: 45–50 μg/kg)
[7] = higher dose (0.5 mM: 450–500 μg/kg; E2 0.1 mM: 91 μg/kg)
[8] = lower dose (0.05 mM: 45–50 μg/kg; E2 0.01 mM: 9.1 μg/kg)

SMILES: C[C@]12CC[C@@H]3c4ccc(O)cc4CC[C@H]3[C@@H]1CC[C@@H]2O [E2, 17β-estradiol, reference compound]
- LSI (liver somatic index) [1, 7]: 2.06 ± 0.38%
- REEW (ratio of embryo to egg weight) [1, 7]: 0.38 ± 0.021
- malformation rate [1, 7]: 0.0%
- mortality rate [1, 7]: 33.3%
- number of dead chicken embryo [1, 7]: 6
- number of malformation chicken embryo [1, 7]: 0
- weights: embryo [1, 7]: 22.89 ± 0.87 g
- weights: heart [1, 7]: 0.18 ± 0.01 g
- weights: liver [1, 7]: 0.47 ± 0.07 g
- LSI (liver somatic index) [1, 8]: 2.18 ± 0.01%
- REEW (ratio of embryo to egg weight) [1, 8]: 0.39 ± 0.001
- malformation rate [1, 8]: 0.0%
- mortality rate [1, 8]: 31.8%
- number of dead chicken embryo [1, 8]: 7
- number of malformation chicken embryo [1, 8]: 0
- weights: embryo [1, 8]: 20.24 ± 3.53 g
- weights: heart [1, 8]: 0.18 ± 0.03 g
- weights: liver [1, 8]: 0.54 ± 0.01 g
- EC50 [2]: 0.01 nM

SMILES: Nc1ccc2cc3ccccc3cc2c1 [2-AA, reference compound]
- number of revertants/plate (M ± SD), positive control ([3]; control set of luteolin and apigenin): 997 ± 35 ^e^** revertants/plate
- number of revertants/plate (M ± SD), positive control ([3]; control set of quercetin and genistein): 757 ± 35 ^e^** revertants/plate
- number of revertants/plate (M ± SD), positive control ([4]; TA100 +S9, 5 μg/plate, control set of luteolin and apigenin): 941 ± 56 ^e^** revertants/plate
- number of revertants/plate (M ± SD), positive control ([4]; TA100 +S9, 5 μg/plate, control set of quercetin and genistein): 845 ± 45 ^e^** revertants/plate
- number of revertants/plate (M ± SD), positive control ([5]; TA98 +S9, 5 μg/plate, control set of luteolin and apigenin): 846 ± 47 ^e^** revertants/plate
- number of revertants/plate (M ± SD), positive control ([5]; TA98 +S9, 5 μg/plate, control set of quercetin and genistein): 806 ± 25 ^e^** revertants/plate

SMILES: [N-]=[N+]=[N-].[Na+] [NaN3, reference compound]
- number of revertants/plate (M ± SD), positive control ([4]; TA100 -S9, 1 μg/plate, control set of luteolin and apigenin): 860 ± 52 ^d^** revertants/plate
- number of revertants/plate (M ± SD), positive control ([4]; TA100 -S9, 1 μg/plate, control set of quercetin and genistein): 743 ± 28 ^d^** revertants/plate

SMILES: O=c1cc(-c2ccc(O)c(O)c2)oc2cc(O)cc(O)c12 [luteolin]
- TBARs value [6]: 142.56 nmol/g
- malformation rate [1, 7]: 11.11%
- number of dead chicken embryo [1, 7]: 7
- number of malformation chicken embryo [1, 7]: 1
- weights: embryo [1, 7]: 20.70 ± 0.00 g
- weights: heart [1, 7]: 0.18 ± 0.05 g
- weights: liver [1, 7]: 0.49 ± 0.05 g
- malformation rate [1, 8]: 21.43%
- mortality rate [1, 8]: 12.5%
- number of dead chicken embryo [1, 8]: 2
- number of malformation chicken embryo [1, 8]: 3
- weights: embryo [1, 8]: 19.75 ± 0.75 g
- weights: heart [1, 8]: 0.19 ± 0.05 g
- weights: liver [1, 8]: 0.44 ± 0.05 g
- EEF (estradiol equivalent factor) ([2]; EC50 of E2 divided by that of the test compound): 0.0012
- EC50 [2]: 8.4 nM
- max % RME2 ([2]; highest % RME2 (relative maximum % E2) in test range 10^–12–10^–7 M): 26%

SMILES: O=[N+]([O-])c1ccc2c(c1)Cc1ccccc1-2 [2-NF, reference compound]
- number of revertants/plate (M ± SD), positive control ([5]; TA98 -S9, 1 μg/plate, control set of luteolin and apigenin): 723 ± 64 ^c^** revertants/plate
- number of revertants/plate (M ± SD), positive control ([5]; TA98 -S9, 1 μg/plate, control set of quercetin and genistein): 634 ± 16 ^c^** revertants/plate
